According to ChEMBL document CHEMBL1152777, “Potent non-benzoquinone ansamycin heat shock protein 90 inhibitors from genetic engineering of Streptomyces hygroscopicus” (J Med Chem, 2009):
pIC50, pKd: −log10 of the molar value. The source made the active and inactive calls. No cut-off for these calls is given here.

What was measured:
[1] = tested on: Mus musculus; experiment: Toxicity in human COLO205 tumor bearing nu/nu mouse assessed as body weight change at 15 mg/kg, iv administered once daily for 5 days with 2 day interval for total 13 doses; format: organism-based; set-up: dose 15 mg/kg, route intravenous; details: in vivo
[2] = tested on: COLO 205; experiment: Antitumor activity against human COLO205 tumor bearing mouse assessed as reduction of tumor volume dosed intravenously once daily for 5 days with 2 day interval for total 13 doses; format: functional, organism-based
Procedure, shortened: (§1)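 COLO205 tumor-bearing mice received iv doses of vehicle or test agent (15, 30 or 90 mg/kg) daily for 5 days, then a 2-day holiday, for 13 doses in total. Groups had 10 mice each. Tumor growth was followed over the dosing period and compared with vehicle.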

[3] = tested on: HCT-116; experiment: Cytotoxicity against human HCT116 cells after 72 hrs; format: functional, cell-based; details: HCT-116, 72 h
Procedure, shortened: (§2)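 Viability was read by CellTiter-Glo luminescent assay. Values are means of three independent determinations.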

[4] = tested on: Mus musculus; experiment: Toxicity in human COLO205 tumor bearing nu/nu mouse assessed as body weight change at 30 mg/kg, iv administered once daily for 5 days with 2 day interval for total 13 doses; format: organism-based; set-up: dose 30 mg/kg, route intravenous; details: in vivo
[5] = tested on: Mus musculus; experiment: Inhibition of HSP90 in human COLO205 tumor bearing nu/nu mouse assessed as induction of HSP70 expression at 30 mg/kg, […] after 24 hrs by ELISA; format: functional, organism-based; set-up: dose 30 mg/kg
Procedure, shortened: (§3)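 COLO205 xenograft mice were given a single dose. Tumors were harvested 4 or 24 h later and tumor lysates assayed by ELISA for Hsp70 or ErbB2 protein levels. Vehicle-dosed mice served as comparison.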

[6] = tested on: Mus musculus; experiment: Inhibition of HSP90 in human COLO205 tumor bearing nu/nu mouse assessed as reduction of ErbB2 protein level at 30 mg/kg, iv after 24 hrs by ELISA
[7] = Cytotoxicity against NQ01-deficient human MDA468 cells after 72 hrs; format: functional, cell-based; details: MDA-MB-468, 72 h; procedure, shortened: as §2
[8] = tested on: COLO 205; experiment: Antitumor activity against human COLO205 tumor bearing mouse assessed as reduction of tumor volume at 30 mg/kg, iv administered once daily for 5 days with 2 day interval for total 13 doses; format: functional, organism-based; set-up: dose 30 mg/kg; procedure, shortened: as §1
[9] = tested on: Mus musculus; experiment: Inhibition of HSP90 in human COLO205 tumor bearing nu/nu mouse assessed as reduction of ErbB2 protein level at 30 mg/kg, […] after 4 hrs by ELISA; format: functional, organism-based; set-up: dose 30 mg/kg; procedure, shortened: as §3
[10] = target: T1, Heat shock protein HSP 90-alpha (Homo sapiens, UniProt P07900); experiment: Binding affinity to human recombinant Hsp90alpha N-terminal domain by scintillation proximity assay
[11] = tested on: COLO 205; experiment: Antitumor activity against human COLO205 tumor bearing mouse assessed as reduction of tumor volume at 15 mg/kg, iv once daily for 5 days with 2 day interval for total 13 doses; format: functional, organism-based; set-up: dose 15 mg/kg; procedure, shortened: as §1
[12] = tested on: SK-OV-3; experiment: Cytotoxicity against human SKOV3 cells after 72 hrs; format: functional, cell-based; details: SK-OV-3, 72 h; procedure, shortened: as §2
[13] = tested on: Mus musculus; experiment: Inhibition of HSP90 in human COLO205 tumor bearing nu/nu mouse assessed as induction of HSP70 expression at 30 mg/kg, […] after 4 hrs by ELISA; format: functional, organism-based; set-up: dose 30 mg/kg; procedure, shortened: as §3
[14] = tested on: MCF7; experiment: Cytotoxicity against human MCF7 cells after 72 hrs; format: functional, cell-based; details: MCF7, 72 h; procedure, shortened: as §2
[15] = tested on: SK-BR-3; experiment: Cytotoxicity against human SKBR3 cells after 72 hrs; format: functional, cell-based; details: SK-BR-3, 72 h; procedure, shortened: as §2
[16] = tested on: NCI-H596; experiment: Cytotoxicity against NQ01-deficient human NCI-H596 cells after 72 hrs; format: functional, cell-based; details: NCI-H596, 72 h; procedure, shortened: as §2
[17] = target: T1, Heat shock protein HSP 90-alpha; experiment: Binding affinity to human recombinant Hsp90alpha N-terminal domain by isothermal titration calorimetry
[18] = tested on: SK-BR-3; experiment: Cytotoxicity against human SKBR3 cells after 72 hrs in presence of NQO1 inhibitor dicoumarol; format: functional, cell-based; details: SK-BR-3, 72 h; procedure, shortened: as §2
[19] = tested on: MCF7; experiment: Cytotoxicity against human MCF7 cells after 72 hrs in presence of NQO1 inhibitor dicoumarol; format: functional, cell-based; details: MCF7, 72 h; procedure, shortened: as §2
[20] = tested on: COLO 205; experiment: Antitumor activity against human COLO205 tumor bearing mouse assessed as reduction of tumor volume at 90 mg/kg, iv administered once daily for 5 days with 2 day interval for total 13 doses; format: functional, organism-based; set-up: dose 90 mg/kg; procedure, shortened: as §1

SMILES	Activity [1]	Activity [2]	pIC50 [3]	Activity [4]	Activity [5]	Activity [6]	pIC50 [7]	Activity [8]	Activity [9]	pKd [10]	Activity [11]	pIC50 [12]	Activity [13]	pIC50 [14]	pIC50 [15]	pIC50 [16]	pKd [17]	pIC50 [18]	pIC50 [19]	Activity [20]
CO[C@H]1C[C@H](C)Cc2cc(cc(Cl)c2O)NC(=O)/C(C)=C/CC[C@H](OC)[C@@H](OC(N)=O)/C(C)=C/[C@H](C)[C@H]1O	Non-toxic	Dose-dependent effect	6.92	Non-toxic	Active	Active	7.05	Active	Active	7.30	Active	6.85	Active							
CO[C@H]1C[C@H](C)Cc2cccc(c2)NC(=O)/C(C)=C/CC[C@H](OC)[C@@H](OC(N)=O)/C(C)=C/[C@H](C)[C@H]1O			6.62				6.72					6.49		6.86	7.02	6.41	8.27			
CO[C@H]1/C=C\C=C(/C)C(=O)Nc2cc(Cl)c(O)c(c2O)C[C@@H](C)C[C@H](OC)[C@H](O)[C@@H](C)/C=C(\C)[C@@H]1OC(N)=O			6.37				6.35					6.46		6.48	6.40	6.15				
CO[C@H]1/C=C\C=C(/C)C(=O)Nc2ccc(O)c(c2)C[C@@H](C)C[C@H](OC)[C@H](O)[C@@H](C)/C=C(\C)[C@@H]1OC(N)=O			6.75				6.80								7.08	6.49	8.60			
CO[C@H]1/C=C\C=C(/C)C(=O)NC2=CC(=O)C(NCCN(C)C)=C(C[C@@H](C)C[C@H](OC)[C@H](O)[C@@H](C)/C=C(\C)[C@@H]1OC(N)=O)C2=O [ALVESPIMYCIN]			7.24				5.80					6.91		7.15	7.24	5.96		6.64	6.06	
C=CCNC1=C2C[C@@H](C)C[C@H](OC)[C@H](O)[C@@H](C)/C=C(\C)[C@H](OC(N)=O)[C@@H](OC)/C=C\C=C(/C)C(=O)NC(=CC1=O)C2=O [TANESPIMYCIN]			6.69				5.82				Active	6.62		7.24	7.36	5.80		6.39	6.18	Active
CO[C@H]1C[C@H](C)Cc2cc(ccc2O)NC(=O)/C(C)=C/CC[C@H](OC)[C@@H](OC(N)=O)/C(C)=C/[C@H](C)[C@H]1O			5.98				6.38							6.21	6.08	5.92	9.10			
